Assays:
Format in all cases: functional
MCF7 [1] = assay: Estrogenic effect in human MCF7 cells assessed as stimulation of cell proliferation at 0.1 nM relative to control by [3H]hypoxanthine incorporation assay
In short: (§1)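 MCF-7 cells were grown to confluence in DMEM with 10% FBS, trypsinized, and viable cells (Trypan blue) seeded at 10 000/well in phenol red-free medium. After overnight attachment, tamoxifen (2 μM) was added for 24 h. Cells were washed with Ca/Mg-free PBS, then exposed to test agents for 1 day. [3H]-hypoxanthine (9.25 kBq/well) was added for 12 h. Triplicates; % proliferation scaled with no-compound as 0% and β-estradiol 10 nM as 100%; Dunnett's test.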

MCF7 [2] = assay: Estrogenic effect in human MCF7 cells assessed as stimulation of cell proliferation at 10 nM relative to control by [3H]hypoxanthine incorporation assay; in short: as §1
MCF7 [3] = assay: Estrogenic effect in human MCF7 cells assessed as stimulation of cell proliferation at 1 nM relative to control by [3H]hypoxanthine incorporation assay; in short: as §1
MCF7 [4] = assay: Estrogenic effect in human MCF7 cells assessed as stimulation of cell proliferation at 1 ug/ml relative to control by [3H]hypoxanthine incorporation assay
In short: as §1, with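 “day.” for “day. [3H]-hypoxanthine (9.25 kBq/well) was added for 12 h.”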

MCF7 [5] = assay: Estrogenic effect in human MCF7 cells assessed as stimulation of cell proliferation at 10 ug/ml relative to control by [3H]hypoxanthine incorporation assay
In short: as §1, with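 “day.” for “day. [3H]-hypoxanthine (9.25 kBq/well) was added for 12 h.”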

MCF7 [6] = assay: Estrogenic effect in human MCF7 cells assessed as stimulation of cell proliferation at 0.1 ug/ml relative to control by [3H]hypoxanthine incorporation assay
In short: as §1, with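 “day.” for “day. [3H]-hypoxanthine (9.25 kBq/well) was added for 12 h.”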

Structure (SMILES) | Activity (MCF7 [1]) [%] | Activity (MCF7 [2]) [%] | Activity (MCF7 [3]) [%] | Activity (MCF7 [4]) [%] | Activity (MCF7 [5]) [%] | Activity (MCF7 [6]) [%]
C[C@]12CC[C@@H]3c4ccc(O)cc4CC[C@H]3[C@@H]1CC[C@@H]2O [ESTRADIOL] | 74.6 | 100 | 130.3 | – | – | –
CC1=CC(=O)[C@@H]2[C@](C)(CC[C@@]2(O)C(C)C)CC1=O | – | – | – | -26.5 | -285.7 | 5.9
O=c1c(-c2ccc(O)cc2)coc2cc(O)cc(O)c12 [GENISTEIN] | – | – | – | 114.8 | -76.7 | -72.4
C/C=C(/C)C(=O)O[C@@]1(C)CCC2=C(C(C)C)[C@@H](OCC)C[C@]2(C)CC1=O | – | – | – | 321.4 | 974.4 | 223.9
CC1=CC(=O)[C@@H]2[C@@](C)(CC1)CC[C@@]2(O)C(C)C | – | – | – | 97.5 | 181.4 | 308.2

Source: ChEMBL document CHEMBL1158723, “Daucane sesquiterpenes from Ferula hermonis” (2005)
